Measurements published in ChEMBL document CHEMBL4627334, “Design, synthesis and biological evaluation of 4-(pyridin-4-yloxy)benzamide derivatives bearing a 5-methylpyridazin-3(2H)-one fragment” (Bioorg Med Chem Lett, 2020).
The source made the active and inactive calls. No cut-off for these calls is given here.

Legend:
MCF7 [1] = assay: Antiproliferative activity against human MCF7 cells assessed as reduction in cell viability after 72 hrs by MTT assay; assay type: functional, cell-based
How it was run: (§1)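 Cells grown in DMEM/1640 with 10% FBS, seeded at about 4×10^3 per well and held 24 h at 37 °C, 5% CO2. Compounds diluted in medium or DMSO were added for 72 h, then MTT ([…]) was added for 3.5 h at 37 °C. Formazan was dissolved in DMSO and read at 492 nm against 630 nm. Triplicate wells, three runs, IC50 calculated.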

A549 [2] = assay: Antiproliferative activity against human A549 cells assessed as reduction in cell viability after 72 hrs by MTT assay; assay type: functional, cell-based; conditions: A549, 72 h; how it was run: as §1
HeLa [3] = assay: Antiproliferative activity against human HeLa cells assessed as reduction in cell viability after 72 hrs by MTT assay; assay type: functional, cell-based; how it was run: as §1
HeLa [4] = assay: Antiproliferative activity against human HeLa cells assessed as inhibition of cell proliferation at 1.23 umol/L after 72 hrs by MTT assay relative to control; assay type: functional
How it was run: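 Cells were cultured in medium with 10% FBS and seeded near 4×10^3 per well, 24 h before dosing. MTT (5 µg/mL) was added for 3.5 h at 37 °C, formazan dissolved in DMSO, and absorbance read at 492/630 nm.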

[5] = molecular target: Hepatocyte growth factor receptor (Homo sapiens, UniProt P08581); assay: Inhibition of cMET (unknown origin) using FAM-labeled peptide as substrate pre-incubated for 5 to 10 mins followed by substrate addition and measured after 30 to 60 mins by mobility shift assay
A549 [6] = assay: Potency index, ratio of golvatinib IC50 to test compound IC50 for antiproliferative activity against human A549 cells; assay type: functional
HeLa [7] = assay: Induction of apoptosis in human HeLa cells after 12 hrs by acridine orange staining based assay; assay type: functional, cell-based
How it was run: (§2)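 HeLa cells were treated at 1 and 5 µg/L for 12 h, then stained with acridine orange. Morphology was compared with untreated control cells, scoring cytoplasmic contraction, membrane swelling and apoptotic bodies.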

HeLa [8] = assay: Induction of apoptosis in human HeLa cells assessed as cytoplasmic contraction at 1 to 5 ug/L after 12 hrs by acridine orange staining based assay; assay type: functional, cell-based; how it was run: as §2
HeLa [9] = assay: Potency index, ratio of golvatinib IC50 to test compound IC50 for antiproliferative activity against human HeLa cells; assay type: functional
HeLa [10] = assay: Induction of apoptosis in human HeLa cells assessed as increase in apoptotic bodies at 1 to 5 ug/L after 12 hrs by acridine orange staining based assay; assay type: functional, cell-based; how it was run: as §2
MCF7 [11] = assay: Potency index, ratio of golvatinib IC50 to test compound IC50 for antiproliferative activity against human MCF7 cells; assay type: functional
HeLa [12] = assay: Induction of apoptosis in human HeLa cells assessed as membrane swelling at 1 to 5 ug/L after 12 hrs by acridine orange staining based assay; assay type: functional, cell-based; how it was run: as §2
[13] = Homo sapiens, MCF7, 72 h, read-out: IC50
[14] = Homo sapiens, HeLa, 72 h, read-out: IC50

Sequence of Hepatocyte growth factor receptor (P08581 whole entry): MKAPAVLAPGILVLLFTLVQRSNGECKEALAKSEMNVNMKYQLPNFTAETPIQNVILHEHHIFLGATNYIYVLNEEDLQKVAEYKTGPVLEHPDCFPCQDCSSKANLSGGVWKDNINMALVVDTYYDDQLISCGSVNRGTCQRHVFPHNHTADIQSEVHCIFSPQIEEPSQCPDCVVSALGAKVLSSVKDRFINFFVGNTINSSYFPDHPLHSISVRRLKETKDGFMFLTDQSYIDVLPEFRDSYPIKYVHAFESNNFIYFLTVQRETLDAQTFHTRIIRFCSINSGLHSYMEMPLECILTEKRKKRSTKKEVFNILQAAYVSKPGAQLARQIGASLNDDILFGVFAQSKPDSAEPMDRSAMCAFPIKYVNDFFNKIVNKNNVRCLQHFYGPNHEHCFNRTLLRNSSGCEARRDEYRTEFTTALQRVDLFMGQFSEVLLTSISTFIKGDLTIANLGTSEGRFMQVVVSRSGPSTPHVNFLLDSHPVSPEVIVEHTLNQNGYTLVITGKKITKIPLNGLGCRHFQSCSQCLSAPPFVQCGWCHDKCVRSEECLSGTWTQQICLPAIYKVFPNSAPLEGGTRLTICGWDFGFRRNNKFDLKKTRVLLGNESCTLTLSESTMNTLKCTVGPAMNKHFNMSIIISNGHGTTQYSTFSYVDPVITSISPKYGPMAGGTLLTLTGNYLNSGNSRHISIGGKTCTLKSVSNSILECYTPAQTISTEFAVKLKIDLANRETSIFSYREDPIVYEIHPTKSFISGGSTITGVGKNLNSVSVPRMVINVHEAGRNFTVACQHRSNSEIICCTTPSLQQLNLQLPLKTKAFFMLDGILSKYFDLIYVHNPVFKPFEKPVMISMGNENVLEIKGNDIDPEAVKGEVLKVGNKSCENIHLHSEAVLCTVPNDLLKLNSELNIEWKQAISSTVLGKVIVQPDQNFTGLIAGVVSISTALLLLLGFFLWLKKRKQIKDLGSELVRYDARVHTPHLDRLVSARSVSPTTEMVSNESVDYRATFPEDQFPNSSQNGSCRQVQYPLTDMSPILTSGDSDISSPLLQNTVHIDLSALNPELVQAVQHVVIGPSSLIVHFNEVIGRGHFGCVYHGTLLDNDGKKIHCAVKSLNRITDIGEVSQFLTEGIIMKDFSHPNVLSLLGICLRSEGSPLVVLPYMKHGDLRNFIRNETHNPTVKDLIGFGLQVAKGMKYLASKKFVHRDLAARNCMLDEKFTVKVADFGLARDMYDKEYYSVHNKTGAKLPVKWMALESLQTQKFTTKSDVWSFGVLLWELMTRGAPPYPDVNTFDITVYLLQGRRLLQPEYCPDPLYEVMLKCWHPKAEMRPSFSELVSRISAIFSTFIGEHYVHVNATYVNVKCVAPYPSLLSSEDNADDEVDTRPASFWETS

Row | SMILES | IC50 (MCF7 [1]; [13]) [µM] | IC50 (A549 [2]) [µM] | IC50 (HeLa [3]; [14]) [µM] | also measured
1 | CNC(=O)c1cc(Oc2ccc(NC(=O)c3nn(-c4ccccc4Cl)c(=O)cc3C)cc2F)ccn1 | 136 | 11.8 | 9.87 | –
2 | CCCNC(=O)c1cc(Oc2ccc(NC(=O)c3nn(-c4ccccc4C)c(=O)cc3C)cc2F)ccn1 | 39.6 | 25.7 | 24.6 | –
3 | Cc1cc(=O)n(-c2ccc(Br)cc2F)nc1C(=O)Nc1ccc(Oc2ccnc(C(=O)NCCc3cccs3)c2)cc1 | 969 | 585 | 387 | –
4 | CCNC(=O)c1cc(Oc2ccc(NC(=O)c3nn(-c4ccccc4C)c(=O)cc3C)cc2)ccn1 | 44.3 | 34.8 | 27.3 | –
5 | CCNC(=O)c1cc(Oc2ccc(NC(=O)c3nn(-c4cccc(C(F)(F)F)c4)c(=O)cc3C)cc2)ccn1 | 40.6 | 10 | 10.7 | –
6 | Cc1ccc(-n2nc(C(=O)Nc3ccc(Oc4ccnc(C(=O)NCCc5cccs5)c4)cc3)c(C)cc2=O)cc1 | – | 965 | 660 | IC50 (MCF7 [1]; mcf7): Not Active
7 | CCNC(=O)c1cc(Oc2ccc(NC(=O)c3nn(-c4ccc(Br)cc4F)c(=O)cc3C)cc2)ccn1 | 35.1 | 34.5 | – | IC50 (HeLa [3]; hela): Not Active
8 | Cc1cc(=O)n(-c2ccccc2OC(F)(F)F)nc1C(=O)Nc1ccc(Oc2ccnc(C(=O)NCCc3cccs3)c2)cc1 | – | 876 | 434 | IC50 (MCF7 [1]; mcf7): Not Active
9 | Cc1cc(=O)n(-c2cccc(C(F)(F)F)c2)nc1C(=O)Nc1ccc(Oc2ccnc(C(=O)NCCc3cccs3)c2)cc1 | – | 722 | 885 | IC50 (MCF7 [1]; mcf7): Not Active
10 | CNC(=O)c1cc(Oc2ccc(NC(=O)c3nn(-c4ccccc4)c(=O)cc3C)cc2F)ccn1 | – | 40.8 | – | IC50 (MCF7 [1]; mcf7): Not Active; IC50 (HeLa [3]; hela): Not Active
11 | CNC(=O)c1cc(Oc2ccc(NC(=O)c3nn(-c4cccc(C(F)(F)F)c4)c(=O)cc3C)cc2F)ccn1 | 45.8 | 10.2 | 11.8 | –
12 | CCCNC(=O)c1cc(Oc2ccc(NC(=O)c3nn(-c4ccc(C)cc4)c(=O)cc3C)cc2F)ccn1 | 34.6 | 18 | 14.2 | –
13 | CCNC(=O)c1cc(Oc2ccc(NC(=O)c3nn(-c4ccc(C)cc4)c(=O)cc3C)cc2)ccn1 | 51.2 | 11.6 | 10.7 | –
14 | CCCNC(=O)c1cc(Oc2ccc(NC(=O)c3nn(-c4ccc(Br)cc4F)c(=O)cc3C)cc2F)ccn1 | – | 235 | 53.5 | IC50 (MCF7 [1]; mcf7): Not Active

The next compounds have a lower IC50 (A549 [2]) than those just listed; values first:

Row | IC50 (MCF7 [1]; [13]) [µM] | IC50 (A549 [2]) [µM] | IC50 (HeLa [3]; [14]) [µM] | SMILES | also measured
15 | 30 | 9.24 | 8 | CCCNC(=O)c1cc(Oc2ccc(NC(=O)c3nn(-c4cccc(C(F)(F)F)c4)c(=O)cc3C)cc2F)ccn1 | –
16 | 18.9 | 7.41 | 6.87 | CCNC(=O)c1cc(Oc2ccc(NC(=O)c3nn(-c4cccc(F)c4)c(=O)cc3C)cc2)ccn1 | –
17 | 13.3 | 7.02 | 6.66 | CCCNC(=O)c1cc(Oc2ccc(NC(=O)c3nn(-c4cccc(F)c4)c(=O)cc3C)cc2F)ccn1 | –
18 | 20.6 | 6.89 | 4.14 | CN1CCN(C2CCN(C(=O)Nc3cc(Oc4ccc(NC(=O)C5(C(=O)Nc6ccc(F)cc6)CC5)c(F)c4)ccn3)CC2)CC1 [GOLVATINIB] | inhibition at 1.23 µM (HeLa [4]): 20%
19 | 8.23 | 6.83 | 4.25 | Cc1cc(=O)n(-c2ccc(Br)cc2F)nc1C(=O)Nc1ccc(Oc2ccnc(C(=O)NCCCN3CCOCC3)c2)cc1 | IC50 [5]: > 10 µM
20 | 15.5 | 5.28 | 3.99 | CCNC(=O)c1cc(Oc2ccc(NC(=O)c3nn(-c4ccccc4OC(F)(F)F)c(=O)cc3C)cc2)ccn1 | –
21 | 7.42 | 4.22 | 3.69 | CCCNC(=O)c1cc(Oc2ccc(NC(=O)c3nn(-c4ccccc4OC(F)(F)F)c(=O)cc3C)cc2F)ccn1 | –
22 | 3.57 | 2.94 | 1.92 | Cc1ccc(-n2nc(C(=O)Nc3ccc(Oc4ccnc(C(=O)NCCCN5CCOCC5)c4)cc3)c(C)cc2=O)cc1 | IC50 [5]: > 10 µM
23 | 5.21 | 2.5 | 1.65 | Cc1cc(=O)n(-c2cccc(C(F)(F)F)c2)nc1C(=O)Nc1ccc(Oc2ccnc(C(=O)NCCCN3CCOCC3)c2)cc1 | IC50 [5]: > 10 µM
24 | 2.59 | 1.03 | 1.15 | Cc1cc(=O)n(-c2ccccc2OC(F)(F)F)nc1C(=O)Nc1ccc(Oc2ccnc(C(=O)NCCCN3CCOCC3)c2)cc1 | Ratio IC50 (A549 [6]): 2.6 - 6.95; Activity (HeLa [7]): Dose-dependent effect; Activity (HeLa [8]): Active; inhibition at 1.23 µM (HeLa [4]): > 50%; Ratio IC50 (HeLa [9]): 2.6 - 6.95; IC50 [5]: 0.807 µM; Activity (HeLa [10]): Active; Activity (HeLa [3]): Dose-dependent effect; Ratio IC50 (MCF7 [11]): 2.6 - 6.95; Activity (HeLa [12]): Active
